For 20 molecules, viability, IC50 and Activity results are on record in ChEMBL document CHEMBL3751756, “Hydroxylated chalcones with dual properties: Xanthine oxidase inhibitors and radical scavengers” (Bioorg Med Chem, 2016).

Chain of Xanthine dehydrogenase/oxidase (P80457 whole entry): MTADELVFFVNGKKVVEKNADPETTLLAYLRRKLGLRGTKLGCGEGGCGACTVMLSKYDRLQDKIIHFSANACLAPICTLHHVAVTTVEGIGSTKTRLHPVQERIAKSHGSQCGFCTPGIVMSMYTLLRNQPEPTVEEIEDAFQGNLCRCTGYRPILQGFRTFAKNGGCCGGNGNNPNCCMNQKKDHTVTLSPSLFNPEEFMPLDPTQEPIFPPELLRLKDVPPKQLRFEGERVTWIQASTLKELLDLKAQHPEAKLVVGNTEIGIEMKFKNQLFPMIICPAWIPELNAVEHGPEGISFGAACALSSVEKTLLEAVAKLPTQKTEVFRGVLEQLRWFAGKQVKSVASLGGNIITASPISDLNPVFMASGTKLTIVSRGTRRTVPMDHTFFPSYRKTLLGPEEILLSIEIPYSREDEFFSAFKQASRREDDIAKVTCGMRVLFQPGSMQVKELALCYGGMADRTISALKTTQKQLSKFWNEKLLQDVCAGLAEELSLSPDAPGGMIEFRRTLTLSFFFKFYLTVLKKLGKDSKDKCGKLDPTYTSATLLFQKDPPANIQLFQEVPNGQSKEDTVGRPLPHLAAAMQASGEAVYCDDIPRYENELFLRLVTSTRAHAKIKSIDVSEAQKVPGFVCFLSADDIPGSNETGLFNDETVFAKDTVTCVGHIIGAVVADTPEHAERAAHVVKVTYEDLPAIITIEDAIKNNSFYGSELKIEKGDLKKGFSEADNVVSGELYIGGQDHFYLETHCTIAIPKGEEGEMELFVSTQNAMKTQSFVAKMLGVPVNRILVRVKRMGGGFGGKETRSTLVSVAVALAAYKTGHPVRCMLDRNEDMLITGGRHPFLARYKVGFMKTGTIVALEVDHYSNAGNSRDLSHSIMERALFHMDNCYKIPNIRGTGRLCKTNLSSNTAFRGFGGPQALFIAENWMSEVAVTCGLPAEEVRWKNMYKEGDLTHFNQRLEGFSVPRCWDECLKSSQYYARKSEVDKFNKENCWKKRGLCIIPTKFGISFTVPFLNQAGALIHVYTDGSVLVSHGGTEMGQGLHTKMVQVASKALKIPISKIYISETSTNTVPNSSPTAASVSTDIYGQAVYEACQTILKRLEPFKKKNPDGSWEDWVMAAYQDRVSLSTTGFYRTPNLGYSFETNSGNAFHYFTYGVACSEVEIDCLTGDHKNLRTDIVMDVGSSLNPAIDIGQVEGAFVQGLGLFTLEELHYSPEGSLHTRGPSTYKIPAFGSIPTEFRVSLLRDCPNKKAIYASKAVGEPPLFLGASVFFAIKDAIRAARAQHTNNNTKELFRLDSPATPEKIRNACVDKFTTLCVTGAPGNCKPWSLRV

Tested on in one data set: not listed separately
The experiment in a line: Cytoprotective activity against amyloid beta-induced oxidative stress in mouse Neuro2a cells assessed as cell viability at 250 uM after 6 hrs by MTT assay. The conditions noted are these: N2a, read-out: Activity. In kind it is functional. The gist of the method: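 Murine Neuro-2A cells in DMEM with 10% FBS and penicillin-streptomycin, 37°C, 5% CO2; trypsinized ≤1 min, seeded 2,000–4,000 cells/mL, 6 h. Then added 10 μL of 250 μM compound (stock), 15 μL of 833 μM Aβ 25–35 (stock), and MTT (5 mg/mL); 6 h, then SDS/DMF extraction buffer 6 h at 37°C in dark; A570 as percent of unstressed control.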
`O=C(/C=C/c1cccc(O)c1)c1ccc(O)cc1O`: the viability at 250 µM was 6.9%.
The same measure, in the same setting: as for `O=C(/C=C/c1ccc(O)c(O)c1)c1cc(O)ccc1O`, the figure is 46%; as for `O=C(/C=C/c1ccc(O)c(O)c1)c1cccc(O)c1`, 35%.
Consider `O=C(/C=C/c1ccc(O)c(O)c1)c1ccccc1`, for which the viability at 250 µM amounted to 4.3%.
On to `O=C(/C=C/c1ccccc1O)c1ccccc1`, for which the viability at 250 µM came out at 3%.
Same read-out and setting: the value for `O=C(/C=C/c1ccc(O)c(O)c1)c1cc(O)cc(O)c1` was 26%; that for `O=C(/C=C/c1ccc(O)c(O)c1)c1ccc(O)c(O)c1O` was 118%; that for `O=C(/C=C/c1ccc(O)c(O)c1)c1ccc(O)c(O)c1` was 40%.
As for `O=C(/C=C/c1ccccc1)c1cccc(O)c1`, the viability at 250 µM was 5.9%.
Take `O=C(/C=C/c1ccc(O)c(O)c1)c1ccc(O)cc1`: the viability at 250 µM was 28%.
Consider `O=C(/C=C/c1ccc(O)c(O)c1)c1c(O)cccc1O`, for which the viability at 250 µM is 28%.
In the case of `O=C(/C=C/c1cccc(O)c1O)c1ccc(O)c(O)c1`, the viability at 250 µM came out at 46%.
Consider `O=C(/C=C/c1cc(O)ccc1O)c1ccc(O)c(O)c1`, for which the viability at 250 µM amounted to 70%.
In the case of `O=C(/C=C/c1ccc(O)c(O)c1O)c1ccc(O)c(O)c1O`, the viability at 250 µM was found to be 91%.
On the same count and under the same terms, the value for `O=C(/C=C/c1ccc(O)c(O)c1O)c1ccc(O)c(O)c1` was 51%.
The same measure, in the same setting: the value for `O=C(/C=C/c1ccccc1)c1ccc(O)cc1O` [2',4'-DIHYDROXYCHALCONE] was 3.9%; that for `O=C(/C=C/c1ccccc1)c1ccccc1O` [2'-HYDROXYCHALCONE] was 1.7%; that for `O=C(/C=C/c1ccccc1)c1ccc(O)cc1` [4'-HYDROXYCHALCONE] was 1.4%.
In the case of `O=C(/C=C/c1ccc(O)cc1)c1ccccc1` [4-HYDROXYCHALCONE], the viability at 250 µM was determined as 0%.
As for `O=C(/C=C/c1ccc(O)c(O)c1)c1ccc(O)cc1O` [BUTEIN], the viability at 250 µM amounted to 71%.

Another data set concerns the target Xanthine dehydrogenase/oxidase (Bos taurus, UniProt P80457). Put plainly: Inhibition of bovine xanthine oxidase assessed as conversion of xanthine to uric acid by spectroscopic analysis.
Conditions: not given; call rule not given here
The gist of the method:
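XO suspended in 20 mM phosphate pH 7.5, added to xanthine (final 46 μM; final enzyme 39 μg/mL); uric acid formation followed at 295 nm for 5 min. Eleven inhibitor concentrations bracketing the IC50; rates by linear regression of absorbance vs time, fitted to a three-parameter logistic to give IC50.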
With `O=C(/C=C/c1ccccc1O)c1ccccc1`, the IC50 result is recorded as “Not Active”.
With `O=C(/C=C/c1ccccc1)c1cccc(O)c1`, the IC50 result was “Not Active”.
With `O=C(/C=C/c1ccccc1)c1ccc(O)cc1O` [2',4'-DIHYDROXYCHALCONE], the IC50 result was “Not Active”.
In the case of `O=C(/C=C/c1ccccc1)c1ccccc1O` [2'-HYDROXYCHALCONE], the IC50 entry is listed as “Not Active”.
Turning to `O=C(/C=C/c1ccccc1)c1ccc(O)cc1` [4'-HYDROXYCHALCONE], the IC50 result is on record as “Not Active”.

The data set is the same for the next values; noted with them: read-out: IC50.
With `O=C(/C=C/c1cccc(O)c1)c1ccc(O)cc1O`, the IC50 stood at 27 µM.
As to `O=C(/C=C/c1ccc(O)c(O)c1)c1cc(O)ccc1O`, the IC50 came to 17 µM.
As to `O=C(/C=C/c1ccc(O)c(O)c1)c1cccc(O)c1`, the IC50 turned out to be 5.3 µM.
For `O=C(/C=C/c1ccc(O)c(O)c1)c1ccccc1`, the IC50 was 53 µM.
Regarding `O=C(/C=C/c1ccc(O)c(O)c1)c1cc(O)cc(O)c1`, the IC50 came to 6.5 µM.
Regarding `O=C(/C=C/c1ccc(O)c(O)c1)c1ccc(O)c(O)c1O`, the IC50 was determined as 1.2 µM.
On the same count and under the same terms, the value for `O=C(/C=C/c1ccc(O)c(O)c1)c1ccc(O)c(O)c1` was 3 µM.
On to `O=C(/C=C/c1ccc(O)c(O)c1)c1ccc(O)cc1`, for which the IC50 was found to be 4.3 µM.
`O=C(/C=C/c1ccc(O)c(O)c1)c1c(O)cccc1O`: the IC50 was determined as 35 µM.
Turning to `O=C(/C=C/c1cccc(O)c1O)c1ccc(O)c(O)c1`, the IC50 was found to be 93 µM.
For `O=C(/C=C/c1cc(O)ccc1O)c1ccc(O)c(O)c1`, the IC50 is 8.6 µM.
With `O=C(/C=C/c1ccc(O)c(O)c1O)c1ccc(O)c(O)c1O`, the IC50 amounted to 5.5 µM.
With `O=C(/C=C/c1ccc(O)c(O)c1O)c1ccc(O)c(O)c1`, the IC50 turned out to be 18 µM.
Still for that read-out and setting: the value for `O=C(/C=C/c1ccc(O)cc1)c1ccccc1` [4-HYDROXYCHALCONE] was 290 µM; that for `O=C(/C=C/c1ccc(O)c(O)c1)c1ccc(O)cc1O` [BUTEIN] was 1.3 µM.

Tested on in another data set: not listed separately
Put plainly: Antioxidant activity assessed as DPPH radical scavenging activity by measuring remaining DPPH level at 20 uM after 30 mins by plate reader analysis. The conditions noted are these: 0.5 h. In kind it is physicochemical. The gist of the method: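 DPPH (0.2 mM in ethanol, 50 μL freshly prepared) mixed with 150 μL test compound in ethanol, 5–50 μM range; 30 min at room temperature in dark; loss of absorbance at 517 nm read. Scavenging activity = (1 − A_test/A_control) × 100%, control lacking scavenger; reported activity taken at 20 µM compound.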
For `O=C(/C=C/c1cccc(O)c1)c1ccc(O)cc1O`, the Activity is 0.5%.
`O=C(/C=C/c1ccc(O)c(O)c1)c1cc(O)ccc1O`: the Activity is 91%.
For `O=C(/C=C/c1ccc(O)c(O)c1)c1cccc(O)c1`, the Activity turned out to be 82%.
Take `O=C(/C=C/c1ccc(O)c(O)c1)c1ccccc1`: the Activity was 90%.
With `O=C(/C=C/c1ccccc1O)c1ccccc1`, the Activity is -0.6%.
On to `O=C(/C=C/c1ccc(O)c(O)c1)c1cc(O)cc(O)c1`, for which the Activity was determined as 84%.
On to `O=C(/C=C/c1ccc(O)c(O)c1)c1ccc(O)c(O)c1O`, for which the Activity came out at 92%.
Turning to `O=C(/C=C/c1ccc(O)c(O)c1)c1ccc(O)c(O)c1`, the Activity was determined as 77%.
On to `O=C(/C=C/c1ccccc1)c1cccc(O)c1`, for which the Activity was 0.2%.
In the case of `O=C(/C=C/c1ccc(O)c(O)c1)c1ccc(O)cc1`, the Activity was found to be 42%.
In the case of `O=C(/C=C/c1ccc(O)c(O)c1)c1c(O)cccc1O`, the Activity was found to be 90%.
Consider `O=C(/C=C/c1cccc(O)c1O)c1ccc(O)c(O)c1`, for which the Activity was found to be 70%.
Take `O=C(/C=C/c1cc(O)ccc1O)c1ccc(O)c(O)c1`: the Activity stood at 86%.
On to `O=C(/C=C/c1ccc(O)c(O)c1O)c1ccc(O)c(O)c1O`, for which the Activity is reported as 82%.
On to `O=C(/C=C/c1ccc(O)c(O)c1O)c1ccc(O)c(O)c1`, for which the Activity turned out to be 57%.
On to `O=C(/C=C/c1ccccc1)c1ccc(O)cc1O` [2',4'-DIHYDROXYCHALCONE], for which the Activity is on record as -3%.
For `O=C(/C=C/c1ccccc1)c1ccccc1O` [2'-HYDROXYCHALCONE], the Activity stood at 6.7%.
For `O=C(/C=C/c1ccccc1)c1ccc(O)cc1` [4'-HYDROXYCHALCONE], the Activity is -1.4%.
Regarding `O=C(/C=C/c1ccc(O)cc1)c1ccccc1` [4-HYDROXYCHALCONE], the Activity is -9.1%.
In the case of `O=C(/C=C/c1ccc(O)c(O)c1)c1ccc(O)cc1O` [BUTEIN], the Activity worked out at 90%.
